In ChEMBL document CHEMBL1138488, “Synthesis and biological evaluation of 3,3-difluoropyridine-2,4(1H,3H)-dione and 3-deaza-3-fluorouracil base and nucleoside derivatives” (J Med Chem, 2009):
Calls of active or inactive are those of the source. No cut-off for these calls is given here.

What was measured:
Human alphaherpesvirus 3 [1] = experiment: Antiviral activity against thymidine kinase expressing Varicella zoster virus Oka infected in human HEL cells assessed as inhibition of virus-induced cytopathic effect at <=100 uM; assay type: functional, organism-based
How it was run: (§1)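 Confluent cell monolayers were inoculated with 100 CCID₅₀ of virus, and virus was adsorbed for 1 h. Residual virus was then removed and cells were incubated with serial compound concentrations ([…], ... µM). Cytopathicity was scored once it reached completion in untreated virus-infected control cultures.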

[2] = Cytostatic activity against human Molt4/C8 cells at <=500 uM after 3 days by Coulter counting analysis; assay type: ADME, cell-based; conditions: molt-4, 72 h
How it was run: (§2)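 Molt4/C8 or CEM lymphocytes were seeded at 75000 cells per well with varying compound concentrations. Viable cells were counted by Coulter counter after 3 days. CC₅₀ is the concentration inhibiting cell proliferation by 50%.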

Human alphaherpesvirus 1 [3] = experiment: Antiviral activity against HSV1 KOS infected in HEL cells assessed as virus-induced cytopathic effect at <=100 uM; assay type: functional, organism-based
Human betaherpesvirus 5 [4] = experiment: Antiviral activity against HCMV Davis infected in HEL cells assessed as inhibition of virus-induced cytopathic effect at <=100 uM; assay type: functional, organism-based; how it was run: as §1
Punta Toro virus = experiment: Antiviral activity against Punta Toro virus infected in african green monkey Vero cells assessed as inhibition of virus-induced cytopathic effect at <=100 uM; assay type: functional, organism-based; how it was run: as §1
[5] = test system: Mammalian orthoreovirus 3; experiment: Antiviral activity against Reovirus 3 infected in african green monkey Vero cells assessed as inhibition of virus-induced cytopathic effect at <=100 uM; assay type: functional, organism-based
[6] = test system: Vesicular stomatitis virus; experiment: Antiviral activity against Vesicular stomatitis virus infected in human HeLa cells assessed as inhibition of virus-induced cytopathic effect at <=100 uM; assay type: functional, organism-based
Human alphaherpesvirus 3 [7] = experiment: Antiviral activity against thymidine kinase deficient Varicella zoster virus 07/1 infected in human HEL cells assessed as inhibition of virus-induced cytopathic effect at <=100 uM; assay type: functional, organism-based; how it was run: as §1
Human alphaherpesvirus 2 = experiment: Antiviral activity against HSV2 strain G infected in HEL cells assessed as virus-induced cytopathic effect at <=100 uM; assay type: functional, organism-based
L1210 = experiment: Cytostatic activity against mouse L1210 cells at <=500 uM after 2 days by Coulter counting analysis; assay type: ADME, cell-based; conditions: l1210, 48 h
How it was run: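 Murine leukemia L1210 cells were seeded at 50000 cells per well with varying compound concentrations. Viable cell number was counted by Coulter counter after 2 days.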

Human respirovirus 3 = experiment: Antiviral activity against Parainfluenza virus type 3 infected in african green monkey Vero cells assessed as inhibition of virus-induced cytopathic effect at <=100 uM; assay type: functional, organism-based; how it was run: as §1
[8] = test system: Human immunodeficiency virus 2; experiment: Antiviral activity against HIV2 ROD replication in human CEM cells assessed as virus-induced giant cell formation at <=100 uM after 4 days; assay type: functional, organism-based; conditions: CCRF-CEM
How it was run: (§3)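 CEM cells (~3 × 10⁵ cells/cm³) were infected with 100 CCID₅₀/mL of HIV-1(III_B) or HIV-2(ROD) and seeded into wells containing compound dilutions. After 4 days at 37 °C, virus-induced giant cell formation was examined microscopically.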

[9] = test system: Human immunodeficiency virus 1; experiment: Antiviral activity against HIV1 3B replication in human CEM cells assessed as virus-induced giant cell formation at <=100 uM after 4 days; assay type: functional, organism-based; conditions: CCRF-CEM; how it was run: as §3
Human alphaherpesvirus 1 [10] = experiment: Antiviral activity against acyclovir-resistant […] kinase-deficient HSV1 KOS infected in HEL cells assessed as virus-induced cytopathic effect at <=100 uM; assay type: functional, organism-based
[11] = test system: Respiratory syncytial virus; experiment: Antiviral activity against Respiratory syncytial virus infected in human HeLa cells assessed as inhibition of virus-induced cytopathic effect at <=100 uM; assay type: functional, organism-based; how it was run: as §1
[12] = test system: Moloney murine sarcoma virus; experiment: Antiviral activity against Moloney sarcoma virus replication infected in mouse […] cells assessed as virus-induced transformation of cells at <=100 uM measured on day 6 postinfection; assay type: functional, organism-based
How it was run: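 Murine C3H/3T3 embryo fibroblasts were grown to confluency and infected with Moloney murine sarcoma virus at 75 focus-forming units. Compound concentrations were then added, and virus-induced transformation was examined microscopically at day 6 postinfection.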

Sindbis virus = experiment: Antiviral activity against Sindbis virus infected in african green monkey Vero cells assessed as inhibition of virus-induced cytopathic effect at <=100 uM; assay type: functional, organism-based; how it was run: as §1
Vaccinia virus = experiment: Antiviral activity against Vaccinia virus infected in HEL cells assessed as inhibition of virus-induced cytopathic effect at <=100 uM; assay type: functional, organism-based; conditions: Orthopoxvirus vaccinia
[13] = test system: Vesicular stomatitis virus; experiment: Antiviral activity against Vesicular stomatitis virus infected in HEL cells assessed as inhibition of virus-induced cytopathic effect at <=100 uM; assay type: functional, organism-based
CCRF-CEM = experiment: Cytostatic activity against human CEM cells at <=500 uM after 3 days by Coulter counting analysis; assay type: cell-based; conditions: 72 h; how it was run: as §2
Coxsackievirus B4 = experiment: Antiviral activity against Coxsackievirus B4 infected in human HeLa cells assessed as inhibition of virus-induced cytopathic effect at <=100 uM; assay type: functional, organism-based; how it was run: as §1
Human betaherpesvirus 5 [14] = experiment: Antiviral activity against HCMV AD169 infected in HEL cells assessed as inhibition of virus-induced cytopathic effect at <=100 uM; assay type: functional, organism-based; how it was run: as §1

Compound	Activity (Human alphaherpesvirus 3 [1])	Activity [2]	Activity (Human alphaherpesvirus 1 [3])	Activity (Human betaherpesvirus 5 [4])	Activity (Punta Toro virus)	Activity [5]	Activity [6]	Activity (Human alphaherpesvirus 3 [7])	Activity (Human alphaherpesvirus 2)	Activity (L1210)	Activity (Human respirovirus 3)	Activity [8]	Activity [9]	Activity (Human alphaherpesvirus 1 [10])	Activity [11]	Activity [12]	Activity (Sindbis virus)	Activity (Vaccinia virus)	Activity [13]	Activity (CCRF-CEM)	also measured
O=C1N([C@H]2C[C@H](O)[C@@H](CO)O2)C=CC(O)(c2ccccc2)C1(F)F (stereo partly drawn)	inactive	Not Active	inactive	inactive	inactive	inactive	inactive	inactive	inactive	Not Active	inactive	inactive	inactive	inactive	inactive	inactive	inactive	inactive	inactive	Not Active	Activity (Coxsackievirus B4): inactive; Activity (Human betaherpesvirus 5 [14]): inactive
CC1(O)C=CN([C@H]2C[C@H](O)[C@@H](CO)O2)C(=O)C1(F)F (stereo partly drawn)	inactive	Not Active	inactive	inactive	inactive	inactive	inactive	inactive	inactive	Not Active	inactive	inactive	inactive	inactive	inactive	inactive	inactive	inactive	inactive	Not Active	Activity (Coxsackievirus B4): inactive; Activity (Human betaherpesvirus 5 [14]): inactive
O=c1c(F)c(O)ccn1[C@H]1C[C@H](O)[C@@H](CO)O1	inactive	Not Active	inactive	inactive	inactive	inactive	inactive	inactive	inactive	Not Active	inactive	inactive	inactive	inactive	inactive	inactive	inactive	inactive	inactive	Not Active	Activity (Coxsackievirus B4): inactive; Activity (Human betaherpesvirus 5 [14]): inactive
CC1(O)C=CN([C@@H]2O[C@H](CO)[C@@H](O)[C@H]2O)C(=O)C1(F)F (stereo partly drawn)	inactive	Not Active	inactive	inactive	inactive	inactive	inactive	inactive	inactive	Not Active	inactive	inactive	inactive	inactive	inactive	inactive	inactive	inactive	inactive	Not Active	Activity (Coxsackievirus B4): inactive; Activity (Human betaherpesvirus 5 [14]): inactive
NC(=O)Cc1ccn([C@H]2C[C@H](O)[C@@H](CO)O2)c(=O)c1F	inactive	Not Active	inactive	inactive	inactive	inactive	inactive	inactive	inactive	Not Active	inactive	inactive	inactive	inactive	inactive	inactive	inactive	inactive	inactive	Not Active	Activity (Coxsackievirus B4): inactive; Activity (Human betaherpesvirus 5 [14]): inactive
O=c1c(F)c(O)ccn1[C@@H]1O[C@H](CO)[C@@H](O)[C@@H]1O	inactive	Not Active	inactive	inactive	inactive	inactive	inactive	inactive	inactive	Not Active	inactive	inactive	inactive	inactive	inactive	inactive	inactive	inactive	inactive	Not Active	Activity (Coxsackievirus B4): inactive; Activity (Human betaherpesvirus 5 [14]): inactive
NC(=O)Cc1ccn([C@@H]2O[C@H](CO)[C@@H](O)[C@H]2O)c(=O)c1F	inactive	Not Active	inactive	inactive	inactive	inactive	inactive	inactive	inactive	Not Active	inactive	inactive	inactive	inactive	inactive	inactive	inactive	inactive	inactive	Not Active	Activity (Coxsackievirus B4): inactive; Activity (Human betaherpesvirus 5 [14]): inactive
O=C1N([C@@H]2O[C@H](CO)[C@@H](O)[C@H]2O)C=CC(O)(c2ccccc2)C1(F)F (stereo partly drawn)	inactive	Not Active	inactive	inactive	inactive	inactive	inactive	inactive	inactive	Not Active	inactive	inactive	inactive	inactive	inactive	inactive	inactive	inactive	inactive	Not Active	Activity (Coxsackievirus B4): inactive; Activity (Human betaherpesvirus 5 [14]): inactive
C#CC1(O)C=CN([C@H]2C[C@H](O)[C@@H](CO)O2)C(=O)C1(F)F (stereo partly drawn)	inactive	Not Active	inactive	inactive	inactive	inactive	inactive	inactive	inactive	Not Active	inactive	inactive	inactive	inactive	inactive	inactive	inactive	inactive	inactive	Not Active	Activity (Coxsackievirus B4): inactive; Activity (Human betaherpesvirus 5 [14]): inactive
